Assay outcomes (PubChem)
The list is not random: actives were taken first. Their share in the collection is about 1.6%.
UBC13 inh: inhibitors of human UBC13 polyubiquitin chain formation. TR-FRET. inhibition, % at 20 µM. P61088. 0.47% of 330,000 active; in the data active = inhibition above about 45%, passing the limit was not always enough
Apaf1 inhib: blocks human Apaf-1 apoptosome activity; O14727; reconstituted apoptosome caspase-3 activity, DEVD-Rh110 fluorescence; inhibition, % at 20 µM; 0.71% of 330,000 active; active = inhibition of at least 40% at 20 µM;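 also: plate controls were DMSO wells for no effect and DEVD-CHO caspase inhibitor wells for full effect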
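System – cell-free apoptosome with Apaf-1, procaspase-3 and caspase-9 · Buffer or medium – pH 7.5 Hepes buffer with CHAPS, BSA, DTT · Also added – cytochrome c with DEVD-Rh110 · Times – 30 min compound preincubation, 50 min activation, room temperature · Technique – Rh110 fluorescence intensity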
RAD54 inh: RAD54 (human) branch migration inhibition | RAD54 Holliday junction branch migration, FAM/BHQ fluorescence | 0.14% of 360,000 active | Q92698 | inhibition, % at 10.4 µM | AID 602329;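 active = mean normalized replicate activity at least 40 and at least half of replicates scoring 40 or more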;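 also: 0% = median of neutral control wells and 100% = median of positive control wells; inhibitors cause a drop in the FAM fluorescence signal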
FID counter: counter-screen for HCV NS3 helicase inhibitors: DNA intercalator displacement | DNA fluorescent intercalator displacement, fluorescence | inhibition, % at 7.9 µM | 0.17% of 290,000 active; in the data active = inhibition above about 37%;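 also: 0% = vehicle and 100% = reference compound; higher means more ethidium bromide displaced from hairpin DNA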
Neddyl block: blocks human cullin neddylation | AID 651699 | TR-FRET cullin neddylation, biochemical | 0.58% of 360,000 active | P61081+Q13564 | calls only at 25 µM; in the data active = inhibition above about 36%
RAD52 anneal inh: blocks human RAD52 DNA annealing; recombinant RAD52 DNA annealing, FRET fluorescence; inhibition, % at 18.7 µM; 0.46% of 360,000 active;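 active = every replicate showing at least 50% inhibition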
Casp3 UBC13 ctr: caspase-3 inhibition (UBC13 counter-screen) | shares compounds with UBC13 inh | inhibition, % at 20 µM | Recombinant caspase-3, Caspase-Glo 3/7 luminescence, 60 min | 4% of 1,400 active;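 active = mean inhibition across replicates above about 26%, limit read from the data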;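 also: plate controls were DMSO with caspase-3 for no effect and DMSO wells lacking enzyme for full effect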
UBC13 conf: human UBC13 polyubiquitin inhibition, confirmed; shares compounds with UBC13 inh; UBC13 polyubiquitination, TR-FRET, biochemical; inhibition, % at 10 µM; 68% of 1,400 active; AID 488859; in the data active = inhibition above about 45%
Apaf-1 inh conf: Apaf-1 inhibition, single-dose confirmed. shares compounds with Apaf1 inhib. reconstituted apoptosome, caspase-3 DEVD-Rh110 fluorescence. inhibition, % at 20 µM. 25% of 1,800 active;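 active = mean inhibition of at least 40% at 20 µM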;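 also: plate controls were DMSO wells for no effect and DEVD-CHO caspase inhibitor control wells for full effect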
Rh110 quench: counter-screen for Apaf-1 inhibitors: fluorescence interference; shares compounds with Apaf1 inhib; Rh110 fluorescence interference, quenched caspase reaction; activation (fluorescence interference), % at 20 µM; 1,800 tested, under 10 active;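 active = signal rise of 40% or more at 20 µM, treated as a fluorescence artifact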
Fluor interf inh: shows fluorescence interference in the Apaf-1 inhibitor assay format; 460 tested, under 10 active; IC50, µM; shares compounds with Apaf1 inhib; AID 588538; fluorescence interference counterscreen, Apaf-1 assay format; call rule not given here
An asterisk follows results filed as active; i = inactive; . = no result given.

SMILES	UBC13 inh	Apaf1 inhib	RAD54 inh	FID counter	Neddyl block	RAD52 anneal inh	Casp3 UBC13 ctr	UBC13 conf	Apaf-1 inh conf	Rh110 quench	others
COc1cccc2c1C(=O)c1c(O)c3c(c(O)c1C2=O)CC(O)(C(=O)CO)CC3OC1CC(N(C)C)C(O)C(C)O1 (stereo not given)	.	.	.	.	i	i	.	.	.	.
CCC(=O)Nc1ccc2c(c1)C(=O)N(C)[C@H]1CC[C@H](CC(=O)NCc3ccc(OC)cc3)O[C@@H]1CO2	.	.	-1	.	.	0	.	.	.	.
CCN1CCN(Cc2ccc(NC(=O)c3cc(NC(=O)C(=O)c4c[nH]c5ccccc45)cc(OC)c3)cc2C(F)(F)F)CC1	55*	41*	-8	.	i	-11	-4	76*	24	1
O=S(=O)(Nc1nc2ccccc2[nH]1)c1ccc(Cl)cc1	52*	4	5	-2	i	.	-2	49*	.	.
C[C@@H](CN1C2=NC[C@H](Cc3ccccc3)N2C[C@H]1Cc1ccc(O)cc1)NC(=O)CCC1CCCCC1	66*	41*	1	8	i	24	0	41	12	9
CCCC(C(=O)NC(C)(C)C)N(Cc1ccccc1Cl)C(=O)c1snc(C(N)=O)c1N (stereo not given)	49*	13	0	-29	i	-5	-2	61*	.	.
CO[C@H]1CN(C)C(=O)c2cc(NC(=O)c3ccc(Oc4ccccc4)cc3)ccc2OC[C@@H](C)NC[C@H]1C	.	.	16	.	.	41	.	.	.	.
CCOC(=O)CCCSc1nnc(CCCCCN2C(=O)c3cccc4cccc(c34)C2=O)o1	53*	29	.	-10	.	.	-2	42	.	.
N=c1n(Cc2ccccc2)c2ccccc2n1CC(O)COc1ccc(Cl)cc1Cl (stereo not given)	65*	52*	.	29	i	49	0	91*	38	-18
COc1ccc(NC(=O)N(C)C[C@@H]2OCc3ccccc3-c3ccccc3C(=O)N([C@@H](C)CO)C[C@H]2C)cc1	.	.	-1	.	.	12	.	.	.	.
CC(C)c1ccc(OCC(=O)NNC(=S)NC(=O)C2CC2)cc1	62*	6	7	-27	i	-7	-1	99*	.	.
O=C(NC1(O)C(=O)c2ccccc2C1=O)c1ccc(C(F)(F)F)cc1	-38	96*	7	1	i	8	.	.	98*	13	Fluor interf inh=>100
CCC(=O)/C=C1/Sc2ccccc2N1CC	1	-5	-13	-8	i	.	.	.	.	.
COc1ccc(S(=O)(=O)/N=C2\C=C(Nc3ccc(O)cc3)C(=O)c3ccccc32)cc1	-262	96*	2	1	i	4	.	.	98*	5	Fluor interf inh=>100
CS(=O)(=O)N1CC2(C1)[C@@H](c1ccccc1)[C@H](CO)N2Cc1ccccn1	.	.	.	.	.	-27	.	.	.	.
